Assay results from ChEMBL document CHEMBL1151796, “Novel anticancer agents, kayeassamins C-I from the flower of Kayea assamica of Myanmar” (2008).

Tested on: PANC-1
Test: Cytotoxicity against human PANC1 cells in nutrient-deprived condition
Assay type: functional
Details: not given
How it was run: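 PANC-1 cells seeded at 2×10^4 per well, grown 24 h in DMEM at 37 °C, 5% CO₂, PBS-washed, then switched to nutrient-deprived medium (NDM) or DMEM with serial dilutions of pure compounds (1–256 µM). Incubated 24 h, washed, then 2 h with DMEM containing 10% WST-8 and read at 450 nm. Endpoint reported as PC₁₀₀.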

Compound	Cytotoxicity [µM]
CCCC(=O)c1c2c(c3oc(=O)cc(CCC)c3c1O)CC(C(C)(C)O)O2 (stereo not given)	64
CC[C@H](O)c1cc(=O)oc2c(C(=O)CC(C)C)c(O)c3c(c12)OC(C)(C)C=C3	32
CCCC(=O)c1c(O)c(CC=C(C)C)c2oc(=O)cc(CCC)c2c1O	2
CCCC(=O)c1c(O)c(CC=C(C)C)c(O)c2c(-c3ccccc3)cc(=O)oc12	8
CCCC(=O)c1c2c(c3oc(=O)cc(-c4ccccc4)c3c1O)C=CC(C)(C)O2	>256
COc1cc(C[C@H]2C(=O)OC[C@@H]2Cc2ccc(OC)c(OC)c2)ccc1O [ARCTIGENIN]	1
CCCC(=O)c1c(O)c(C/C=C(\C)CCC=C(C)C)c(O)c2c([C@@H](O)CC)cc(=O)oc12 [KAYEASSAMIN A]	1
CCCC(=O)c1c(O)c(C/C=C(\C)CCC=C(C)C)c2oc(=O)cc([C@@H](O)CC)c2c1O [KAYEASSAMIN B]	1
CCC(C)C(=O)c1c(O)c(C/C=C(\C)CCC=C(C)C)c2oc(=O)cc([C@@H](O)CC)c2c1O (stereo not given in full) [KAYEASSAMIN C]	4
CC[C@H](O)c1cc(=O)oc2c(C/C=C(\C)CCC=C(C)C)c(O)c(C(=O)CC(C)C)c(O)c12 [KAYEASSAMIN D]	1
CCCC(=O)c1c(O)c(CC=C(C)C)c2oc(=O)cc([C@@H](O)CC)c2c1O [KAYEASSAMIN E]	1
CCC(C)C(=O)c1c(O)c(CC=C(C)C)c2oc(=O)cc([C@@H](O)CC)c2c1O (stereo not given in full) [KAYEASSAMIN F]	2
CC[C@H](O)c1cc(=O)oc2c(CC=C(C)C)c(O)c(C(=O)CC(C)C)c(O)c12 [KAYEASSAMIN G]	1
CCCC(=O)c1c(O)c(CC=C(C)C)c2oc(=O)cc3c2c1OC(C)C3 (stereo not given) [KAYEASSAMIN H]	64
CCCC(=O)c1c(O)c2c(c3c([C@@H](O)CC)cc(=O)oc13)OC(C)(CCC=C(C)C)C=C2 (stereo not given in full) [KAYEASSAMIN I]	64
CCCC(=O)c1c(O)c(CC=C(C)C)c2oc(=O)cc(-c3ccccc3)c2c1O [MAMMEA A/AC]	16
CC(C)CC(=O)c1c2c(c3oc(=O)cc(-c4ccccc4)c3c1O)C=CC(C)(C)O2 [MAMMEIGIN]	32

Tested on: PANC-1
Test: Cytotoxicity against human PANC1 cells in nutrient-deprived condition assessed as complete preferential cell death at 1 uM
Assay type: functional, cell-based
Details: TDE = time-dependent effect
How it was run: (§1)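 PANC-1 cells (2×10^4 per well, 24 h preculture in DMEM, 37 °C, 5% CO₂) were PBS-washed and exposed in NDM or DMEM for 3, 6, 9, 12 and 24 h. Morphology was checked by phase-contrast microscopy at 20×. Cells were then washed and given 2 h of 10% WST-8 in DMEM, with absorbance read at 450 nm. Viability was taken from the mean of three wells.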

Compound	Activity
CC[C@H](O)c1cc(=O)oc2c(C/C=C(\C)CCC=C(C)C)c(O)c(C(=O)CC(C)C)c(O)c12 [KAYEASSAMIN D]	tde

Tested on: PANC-1
Test: Cytotoxicity against human PANC1 cells in nutrient-deprived condition assessed as preferential cell death within 3 hrs
Assay type: functional, cell-based
Details: not given
How it was run: as §1

Compound	Activity
CCCC(=O)c1c(O)c(CC=C(C)C)c2oc(=O)cc([C@@H](O)CC)c2c1O [KAYEASSAMIN E]	Dose-dependent effect

Same assay, conditions: TDE = time-dependent effect

Compound	Activity
CC[C@H](O)c1cc(=O)oc2c(CC=C(C)C)c(O)c(C(=O)CC(C)C)c(O)c12 [KAYEASSAMIN G]	tde
